# Assay results published in ChEMBL document CHEMBL5247575 (J Med Chem, 2018).
# Key:
# Acinetobacter baumannii [1] = assay: Synergistic antibacterial activity against Acinetobacter baumannii PR448 producing OXA-23 assessed as meropenem MIC at 8 ug/ml by broth microdilution method; type: functional; conditions: dose 8 µg/ml
# Pseudomonas aeruginosa [2] = assay: Synergistic antibacterial activity against Pseudomonas aeruginosa 839 assessed as cefepime MIC at 8 ug/ml by broth microdilution method; type: functional; conditions: dose 8 µg/ml
# Klebsiella pneumoniae [3] = assay: Synergistic antibacterial activity against Klebsiella pneumoniae 761/1723 producing KPC-3 assessed as meropenem MIC at 8 ug/ml by broth microdilution method; type: functional; conditions: dose 8 µg/ml
# Klebsiella pneumoniae [4] = assay: Synergistic antibacterial activity against Klebsiella pneumoniae 761/1723 producing KPC-3 assessed as meropenem MIC at 4 ug/ml by broth microdilution method; type: functional; conditions: dose 4 µg/ml
# Escherichia coli [5] = assay: Synergistic antibacterial activity against Escherichia coli DH10B transfected with pBC SK (-) PDC-3 assessed as meropenem MIC at 8 ug/ml by broth microdilution method; type: functional; conditions: dose 8 µg/ml
# How it was run: (§1)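 Broth microdilution per CLSI guidelines, using custom frozen panels. […] Each partner drug was also tested alone. MICs were run in triplicate and the modal value is reported.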
# Klebsiella pneumoniae [6] = assay: Synergistic antibacterial activity against Klebsiella pneumoniae 761/1723 producing KPC-3 assessed as cefepime MIC at 4 ug/ml by broth microdilution method; type: functional; conditions: dose 4 µg/ml; how it was run: as §1
# Acinetobacter baumannii [7] = assay: Synergistic antibacterial activity against Acinetobacter baumannii PR319 producing OXA-23/24/40 assessed as cefepime MIC at 8 ug/ml by broth microdilution method; type: functional; conditions: dose 8 µg/ml
# Escherichia coli [8] = assay: Synergistic antibacterial activity against Escherichia coli DH10B transfected with pBR322-catI-KPC-2 assessed as meropenem MIC at 4 ug/ml by broth microdilution method; type: functional; conditions: dose 4 µg/ml; how it was run: as §1
# Klebsiella pneumoniae [9] = assay: Synergistic antibacterial activity against Klebsiella pneumoniae 972/1910 producing KPC-3 assessed as cefepime MIC at 8 ug/ml by broth microdilution method; type: functional; conditions: dose 8 µg/ml
# Klebsiella pneumoniae [10] = assay: Synergistic antibacterial activity against Klebsiella pneumoniae 1084/1957 producing KPC-3 assessed as cefepime MIC at 8 ug/ml by broth microdilution method; type: functional; conditions: dose 8 µg/ml; how it was run: as §1
# Acinetobacter baumannii [11] = assay: Synergistic antibacterial activity against Acinetobacter baumannii PR476 producing OXA-24/40 assessed as meropenem MIC at 8 ug/ml by broth microdilution method; type: functional; conditions: dose 8 µg/ml
# Klebsiella pneumoniae [12] = assay: Synergistic antibacterial activity against Klebsiella pneumoniae CAV 1543 producing OXA-48 assessed as cefepime MIC at 8 ug/ml by broth microdilution method; type: functional; conditions: dose 8 µg/ml
# Klebsiella pneumoniae [13] = assay: Synergistic antibacterial activity against Klebsiella pneumoniae jefferson 1775 producing OXA-48 assessed as cefepime MIC at 8 ug/ml by broth microdilution method; type: functional; conditions: dose 8 µg/ml
# Klebsiella pneumoniae [14] = assay: Synergistic antibacterial activity against Klebsiella pneumoniae 977/1916 producing KPC-3 assessed as meropenem MIC at 8 ug/ml by broth microdilution method; type: functional; conditions: dose 8 µg/ml
# Klebsiella pneumoniae [15] = assay: Synergistic antibacterial activity against Klebsiella pneumoniae 1108/1989 producing KPC-3 assessed as meropenem MIC at 4 ug/ml by broth microdilution method; type: functional; conditions: dose 4 µg/ml; how it was run: as §1
# Escherichia coli [16] = assay: Synergistic antibacterial activity against Escherichia coli DH10B transfected with pBC SK (-) KPC-3 assessed as cefepime MIC at 8 ug/ml by broth microdilution method; type: functional; conditions: dose 8 µg/ml
# Klebsiella pneumoniae [17] = assay: Synergistic antibacterial activity against Klebsiella pneumoniae 11978 producing OXA-48 assessed as cefepime MIC at 4 ug/ml by broth microdilution method; type: functional; conditions: dose 4 µg/ml; how it was run: as §1
# Klebsiella pneumoniae [18] = assay: Synergistic antibacterial activity against Klebsiella pneumoniae 729/1679 producing KPC-3 assessed as meropenem MIC at 4 ug/ml by broth microdilution method; type: functional; conditions: dose 4 µg/ml; how it was run: as §1
# Klebsiella pneumoniae [19] = assay: Synergistic antibacterial activity against Klebsiella pneumoniae 901/1860 producing KPC-3 assessed as meropenem MIC at 8 ug/ml by broth microdilution method; type: functional; conditions: dose 8 µg/ml
# Klebsiella pneumoniae [20] = assay: Synergistic antibacterial activity against Klebsiella pneumoniae 729/1679 producing KPC-3 assessed as meropenem MIC at 8 ug/ml by broth microdilution method; type: functional; conditions: dose 8 µg/ml; how it was run: as §1
# Klebsiella pneumoniae [21] = assay: Synergistic antibacterial activity against Klebsiella pneumoniae 660/1568 producing KPC-3 assessed as cefepime MIC at 8 ug/ml by broth microdilution method; type: functional; conditions: dose 8 µg/ml; how it was run: as §1
# Acinetobacter baumannii [22] = assay: Synergistic antibacterial activity against Acinetobacter baumannii PR323 producing OXA-24/40 assessed as meropenem MIC at 8 ug/ml by broth microdilution method; type: functional; conditions: dose 8 µg/ml
# Pseudomonas aeruginosa [23] = assay: Synergistic antibacterial activity against Pseudomonas aeruginosa 795 assessed as cefepime MIC at 8 ug/ml by broth microdilution method; type: functional; conditions: dose 8 µg/ml
# Escherichia coli [24] = assay: Synergistic antibacterial activity against Escherichia coli DH10B transfected with pBC SK (-) KPC-3 assessed as cefepime MIC at 4 ug/ml by broth microdilution method; type: functional; conditions: dose 4 µg/ml
# Acinetobacter baumannii [25] = assay: Synergistic antibacterial activity against Acinetobacter baumannii PR440 producing OXA-23/24/40 assessed as cefepime MIC at 4 ug/ml by broth microdilution method; type: functional; conditions: dose 4 µg/ml
# [26] = Binding affinity to bacteria ADC-7 assessed as dissociation constant
# Klebsiella pneumoniae [27] = assay: Synergistic antibacterial activity against Klebsiella pneumoniae 440/1360 producing KPC-2 assessed as meropenem MIC at 4 ug/ml by broth microdilution method; type: functional; conditions: dose 4 µg/ml; how it was run: as §1
# Klebsiella pneumoniae [28] = assay: Synergistic antibacterial activity against Klebsiella pneumoniae NY BS producing OXA-232 assessed as meropenem MIC at 8 ug/ml by broth microdilution method; type: functional; conditions: dose 8 µg/ml
# Acinetobacter baumannii [29] = assay: Synergistic antibacterial activity against ADC deleted Acinetobacter baumannii transfected with pWH1266 producing OXA-24/40 assessed as cefepime MIC at 8 ug/ml by broth microdilution method; type: functional; conditions: dose 8 µg/ml
# Klebsiella pneumoniae [30] = assay: Synergistic antibacterial activity against Klebsiella pneumoniae 977/1916 producing KPC-3 assessed as cefepime MIC at 8 ug/ml by broth microdilution method; type: functional; conditions: dose 8 µg/ml
# Acinetobacter baumannii [31] = assay: Synergistic antibacterial activity against Acinetobacter baumannii PR420 producing OXA-23/24/40 assessed as cefepime MIC at 8 ug/ml by broth microdilution method; type: functional; conditions: dose 8 µg/ml
# Klebsiella pneumoniae [32] = assay: Synergistic antibacterial activity against Klebsiella pneumoniae 776/1742 producing KPC-2 assessed as meropenem MIC at 4 ug/ml by broth microdilution method; type: functional; conditions: dose 4 µg/ml
# Escherichia coli [33] = assay: Synergistic antibacterial activity against Escherichia coli DH10B assessed as cefepime MIC at 8 ug/ml by broth microdilution method; type: functional; conditions: dose 8 µg/ml
# Pseudomonas aeruginosa [34] = assay: Synergistic antibacterial activity against Pseudomonas aeruginosa 776 assessed as meropenem MIC at 4 ug/ml by broth microdilution method; type: functional; conditions: dose 4 µg/ml
# Acinetobacter baumannii [35] = assay: Synergistic antibacterial activity against Acinetobacter baumannii PR440 producing OXA-23/24/40 assessed as cefepime MIC at 8 ug/ml by broth microdilution method; type: functional; conditions: dose 8 µg/ml
# Acinetobacter baumannii [36] = assay: Synergistic antibacterial activity against Acinetobacter baumannii PR420 producing OXA-23/24/40 assessed as cefepime MIC at 4 ug/ml by broth microdilution method; type: functional; conditions: dose 4 µg/ml
# Pseudomonas aeruginosa [37] = assay: Synergistic antibacterial activity against Pseudomonas aeruginosa 795 assessed as meropenem MIC at 4 ug/ml by broth microdilution method; type: functional; conditions: dose 4 µg/ml
SMILES,MIC (Acinetobacter baumannii [1]),MIC (Pseudomonas aeruginosa [2]),MIC (Klebsiella pneumoniae [3]),MIC (Klebsiella pneumoniae [4]),MIC (Escherichia coli [5]),MIC (Klebsiella pneumoniae [6]),MIC (Acinetobacter baumannii [7]),MIC (Escherichia coli [8]),MIC (Klebsiella pneumoniae [9]),MIC (Klebsiella pneumoniae [10]),MIC (Acinetobacter baumannii [11]),MIC (Klebsiella pneumoniae [12]),MIC (Klebsiella pneumoniae [13]),MIC (Klebsiella pneumoniae [14]),MIC (Klebsiella pneumoniae [15]),MIC (Escherichia coli [16]),MIC (Klebsiella pneumoniae [17]),MIC (Klebsiella pneumoniae [18]),MIC (Klebsiella pneumoniae [19]),MIC (Klebsiella pneumoniae [20]),further results
O=C(NNC(=O)[C@@H]1CC[C@@H]2CN1C(=O)N2OS(=O)(=O)O)[C@@H]1CCNC1,> 16 µg/mL,≤ 0.12 µg/mL,≤ 0.12 µg/mL,≤ 0.12 µg/mL,≤ 0.12 µg/mL,≤ 0.12 µg/mL,> 16 µg/mL,≤ 0.12 µg/mL,≤ 0.12 µg/mL,≤ 0.12 µg/mL,0.25 µg/mL,≤ 0.12 µg/mL,≤ 0.12 µg/mL,≤ 0.12 µg/mL,≤ 0.12 µg/mL,≤ 0.12 µg/mL,≤ 0.12 µg/mL,0.25 µg/mL,≤ 0.12 µg/mL,≤ 0.12 µg/mL,MIC (Klebsiella pneumoniae [21]): ≤ 0.12 µg/mL; MIC (Acinetobacter baumannii [22]): > 16 µg/mL; MIC (Pseudomonas aeruginosa [23]): ≤ 0.12 µg/mL; MIC (Escherichia coli [24]): ≤ 0.12 µg/mL; MIC (Acinetobacter baumannii [25]): > 16 µg/mL; Kd [26]: 29 nM; MIC (Klebsiella pneumoniae [27]): ≤ 0.12 µg/mL; MIC (Klebsiella pneumoniae [28]): ≤ 0.12 µg/mL; MIC (Acinetobacter baumannii [29]): 16 µg/mL; MIC (Klebsiella pneumoniae [30]): ≤ 0.12 µg/mL; MIC (Acinetobacter baumannii [31]): > 16 µg/mL; MIC (Klebsiella pneumoniae [32]): ≤ 0.12 µg/mL; MIC (Escherichia coli [33]): ≤ 0.12 µg/mL; MIC (Pseudomonas aeruginosa [34]): 16 µg/mL; MIC (Acinetobacter baumannii [35]): > 16 µg/mL
O=C(NNC(=O)[C@@H]1CC[C@@H]2CN1C(=O)N2OS(=O)(=O)O)[C@@H]1CCCNC1 [ZIDEBACTAM],> 16 µg/mL,0.5 µg/mL,≤ 0.12 µg/mL,≤ 0.12 µg/mL,≤ 0.12 µg/mL,≤ 0.12 µg/mL,> 16 µg/mL,≤ 0.12 µg/mL,≤ 0.12 µg/mL,≤ 0.12 µg/mL,0.25 µg/mL,≤ 0.12 µg/mL,≤ 0.12 µg/mL,≤ 0.12 µg/mL,≤ 0.12 µg/mL,≤ 0.12 µg/mL,≤ 0.12 µg/mL,≤ 0.12 µg/mL,≤ 0.12 µg/mL,≤ 0.12 µg/mL,MIC (Acinetobacter baumannii [36]): > 16 µg/mL; MIC (Klebsiella pneumoniae [21]): ≤ 0.12 µg/mL; MIC (Acinetobacter baumannii [22]): > 16 µg/mL; MIC (Pseudomonas aeruginosa [23]): 16 µg/mL; MIC (Escherichia coli [24]): ≤ 0.12 µg/mL; MIC (Acinetobacter baumannii [25]): 16 µg/mL; Kd [26]: 32 nM; MIC (Klebsiella pneumoniae [27]): ≤ 0.12 µg/mL; MIC (Klebsiella pneumoniae [28]): ≤ 0.12 µg/mL; MIC (Acinetobacter baumannii [29]): 16 µg/mL; MIC (Klebsiella pneumoniae [30]): ≤ 0.12 µg/mL; MIC (Acinetobacter baumannii [31]): > 16 µg/mL; MIC (Pseudomonas aeruginosa [37]): 16 µg/mL; MIC (Klebsiella pneumoniae [32]): ≤ 0.12 µg/mL; MIC (Escherichia coli [33]): ≤ 0.12 µg/mL; MIC (Pseudomonas aeruginosa [34]): 16 µg/mL; MIC (Acinetobacter baumannii [35]): > 16 µg/mL
